In ChEMBL document CHEMBL4513216, “Probing the Open Global Health Chemical Diversity Library for Multistage-Active Starting Points for Next-Generation Antimalarials” (ACS Infect Dis, 2020):

Assay: Toxicity liver stage against HepG2, at 10uM
Type: cell-based
Design: test concentration 10 uM, cell line HepG2-A16-CD81EGFP
Conditions: human, HepG2-A16-CD81EGFP cells; read-out: INHIBITION
How it was run: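 Uninfected HepG2-A16-CD81EGFP cells, 3 × 10^3 per well, 1536-well, plated on prespotted compound at 10 μM final, parasite-free screening media added to match infected plates; puromycin 10 μM positive, DMSO 0.5% negative; run in parallel with 48 h PbLuc assay at 37 °C, 5% CO2; viability by CellTiter-Glo luminescence, normalized to controls.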

| SMILES | cytotoxicity at 10 µM [%] |
| --- | --- |
| CCn1nc(C)c(C(=O)N2C[C@@H](CN(C)C)[C@@H](CO)C2)c1C | 0.44 |
| CN(C)S(=O)(=O)c1ccc(CN2CCCC2CO)o1 (stereo unspecified) | -6.88 |
| CN(C(=O)C1CC(=O)N(CCc2ccccc2)C1)c1nccs1 (stereo unspecified) | 9.89 |
| CN1C(=O)CC(c2cnn(C)c2)C12CCN(C(=O)c1ccnnc1)CC2 (stereo unspecified) | -74.4 |
| CCS(=O)(=O)N1CCc2ccc(NC(=O)NCc3ccccc3)cc21 | 10.9 |
| O=C(O)c1ccc(=O)n(CC(c2ccc(Cl)cc2)N2CCCCCC2)c1 (stereo unspecified) | 1.12 |
| N#Cc1cccc(NC2CC(=O)N(Cc3ccccc3Cl)C2)n1 (stereo unspecified) | 4.37 |
| Cc1nc(NC(=O)C(C)N(C)Cc2cccc(C#N)c2)sc1C (stereo unspecified) | -0.506 |
| CCOCC(=O)N1CC[C@H]2OCC[C@@H](c3nnc(C)o3)[C@H]2C1 | 12 |
| CCOCC1CN(CC2CCC2)Cc2nnn(CC3CC3)c21 (stereo unspecified) | 12.7 |
| CSc1ccc(C(=O)N2CCCC(Nc3ccc(F)cc3)C2)cc1 (stereo unspecified) | -11.4 |
| Cc1[nH]nc2ncc(C(=O)N3CCN(CC(O)C(C)(C)C)CC3)cc12 (stereo unspecified) | 4.41 |
| COc1ccc2cc(C(=O)NCCc3nc(C)no3)[nH]c2c1 | 9.63 |
| Cc1c(C(C)NC2CCCC2)cnn1-c1ccc(F)cc1F (stereo unspecified) | 4.91 |
| Cc1cnn(CCC(=O)N2CCCN(c3ncccc3C#N)CC2)c1 | 4.11 |
| Cc1ncc(CNC(=O)CCOc2ccccc2)c(C2CCCN2C)n1 (stereo unspecified) | -1.03 |
| CCOCC1COCCC12CCN(C(=O)CS(C)(=O)=O)CC2 (stereo unspecified) | -1.99 |
| CCn1c(Cn2cncn2)nnc1C1CCN(Cc2ccncc2)CC1 | 12.3 |
| O=C1NC2(CCN(C/C=C/c3ccccc3)CC2)CC1c1ccccc1 (stereo unspecified) | -47.1 |
| COc1ccc(C)cc1NC(=O)Cn1nc(C)c(C#N)c1N | -22.9 |
| O=C(c1cnccn1)N1CC2(CCN(Cc3ccsc3)C2)C1 | -4.23 |
| CC(C)Cc1cn(C2CCN(C(C)CC3CC3)CC2)nn1 (stereo unspecified) | -2.9 |
| CCN1CCCCC1C(=O)N1CCC(OCCOC)CC1 (stereo unspecified) | -6.81 |

| SMILES | cytotoxicity at 10 µM [%] |
| --- | --- |
| O=C(NC1CCCC1)N1CCC2(CC1)CC(Oc1cccnc1)CO2 (stereo unspecified) | -5.6 |
| CC(CNCc1ccc(Cl)cc1)Oc1ccccn1 (stereo unspecified) | 5.01 |
| Cc1cc(CN2CCCN(c3ccc(C#N)cc3)CC2)no1 | 2.07 |
| CNC(=O)[C@@H]1CN(C(=O)C2CCC2)C[C@H]1c1ccnc(N2CCCC2)n1 | -3.21 |
| Cc1ccoc1CNC(C)c1nnc2n1CCCC2 (stereo unspecified) | -12.6 |
| Cn1ccc2ccc(C(=O)N3CC[C@@]4(O)CCCC[C@H]4C3)cc21 | -46.6 |
| CC(C)C(CCO)NC(=O)Nc1cc(F)ccc1-n1cccn1 (stereo unspecified) | -4.06 |
| Cc1ccc(C(C)N(C)C(=O)c2ccc(=O)n(C)c2)s1 (stereo unspecified) | -4.27 |
| CC(Cn1cccn1)Nc1cnc2ccccc2n1 (stereo unspecified) | -7.67 |
| Cc1nc(N2CCCC2)nc2c1CCN(C(=O)NC1CCCC1)CC2 | 3.8 |
| CCOC(=O)C1(CCOC)CCCN(Cc2nccn2CC)C1 (stereo unspecified) | 10.8 |
| CCc1nc(C2CCCN2C(=O)c2ccc3c(c2)[nH]c(=O)n3C)no1 (stereo unspecified) | 1.04 |
| CCCN(C)C(=O)c1cc(Br)cc(S(=O)(=O)N2CCOCC2)c1F | 6.83 |
| CN(CCO)Cc1cc(Cl)ccc1OCC(O)CN1CCCCCC1 (stereo unspecified) | -5.09 |
| COC(=O)NCC(=O)N1CCC(Oc2cccc(C)c2)CC1 | -0.555 |
| CNC(=O)Cn1ccc2ccc(NC(=O)C(C)CSC)cc21 (stereo unspecified) | -1.1 |
| COCCN(Cc1ccc(F)cc1Cl)C(=O)c1csnn1 | 11.6 |
| CCCS(=O)(=O)N1CCO[C@H]2[C@H](OCc3ccccn3)CC[C@@H]21 | -9 |
| CC(C)N1CC(C(=O)NCc2ccc(S(=O)(=O)N(C)C)cc2)CC1=O (stereo unspecified) | 4.44 |
| CCOc1ccc(Cl)cc1CCNC(=O)Cn1ccccc1=O | 8 |
| CN(C(=O)c1cccc(NCc2cccs2)c1)C(C1CC1)C1CC1 | 8.41 |
| O=S(=O)(NC[C@H]1C[C@@H]2CCN1C[C@@H]2CN1CCOCC1)c1ccccc1 | 1.82 |
| Cc1cnn(CCNCc2nccn2Cc2ccccc2)c1 | 5.91 |

| SMILES | cytotoxicity at 10 µM [%] |
| --- | --- |
| CC1CCN(C(=O)CN2CCC(c3n[nH]c(C4CC4)n3)CC2)CC1 | -0.297 |
| CC(NC(=O)NCCCn1cncn1)c1ccncc1 (stereo unspecified) | -15.9 |
| CC1c2ncc(COCC3CC3)n2CCN1C (stereo unspecified) | 7.83 |
| Cc1cccc(CO[C@@H]2CC[C@H]3[C@H]2OCCN3Cc2ccoc2)n1 | -109 |
| c1ccc(CNc2cc(C3CCCNC3)ccn2)nc1 (stereo unspecified) | -0.565 |
| COCCN(Cc1ccc(F)cc1Cl)C(=O)c1ccncc1 | -5.69 |
| COc1cccc(COc2nc(C(C)C)no2)c1 | -42.4 |
| CC(C)n1ncc2c1NC(=O)CC21C(=O)Nc2cc(Cl)cc(Cl)c21 (stereo unspecified) | 19.1 |
| O=C(NCCc1ccccc1)N1CC[C@@H]2CNS(=O)(=O)[C@@H]2CC1 | -5.12 |
| CC(Oc1ccccc1C(F)(F)F)C(=O)NCCCC(N)=O (stereo unspecified) | -1.73 |
| O=C1NC2(CCN(Cc3cccnc3)CC2)CC1c1cccnc1 (stereo unspecified) | 3.14 |
| CSCC(=O)N1CCOC(c2nc(C(C)C)n[nH]2)C1 (stereo unspecified) | -4.99 |
| Cc1cc2n(n1)CC(CNC1CCN(Cc3ccncc3)CC1)CN2 (stereo unspecified) | 1.78 |
| Cc1ncnc2c1CCN(C(=O)c1ccoc1)CC2 | 6.73 |
| c1cncc(CN2CCCn3nnc(CN4CCCCC4)c3C2)c1 | 12.8 |
| O=C(CSCC1CC1)N1C[C@H]2CC[C@@H](C1)N(Cc1ccccn1)C2=O | 5 |
| CC[C@H]1COCCN1C(=O)c1ccc(OC)c(N2CCOCC2)c1 | 3.89 |
| CS(=O)(=O)NCCC(=O)Nc1cnn(-c2ccccc2Cl)c1 | -0.0414 |
| O=C(NCc1ccoc1)c1ccc(C2CCCN2CC2CCOCC2)s1 (stereo unspecified) | 6.7 |
| CCC(=O)Nc1ccc(C(C)Nc2nc3c(cnn3C)c(=O)[nH]2)cc1 (stereo unspecified) | 4.01 |
| Cc1ccc2oc(SCC(=O)NC(C)(C)C)nc2n1 | -0.3 |
| Cc1nnc(CN2CCCC2c2ccc3c(c2)OCCO3)n1C (stereo unspecified) | -0.379 |
| N#Cc1ccc(Cl)cc1NCC1CC1 | -3.7 |

| SMILES | cytotoxicity at 10 µM [%] |
| --- | --- |
| N#Cc1ccc(N2CCCN(CCCn3cncn3)CC2)cc1 | -8.9 |
| CCC(C)N(Cc1cnc(NC(C)C)nc1)Cc1ccsc1 (stereo unspecified) | 3.84 |
| c1nc2c(c(N3CCOC(Cn4cncn4)C3)n1)CCC2 (stereo unspecified) | 14.5 |
| O=C(O)Cn1nc(C2CC2)c2c(-c3ccco3)ccnc21 | -3.96 |
| CN(C)Cc1cc(CC2(NCc3ccc(C#N)cc3)COC2)no1 | -5.96 |
| COc1ccc(CN2CCCC3(CC2)CNC(=O)O3)cc1OC (stereo unspecified) | 5.75 |
| CCC(Nc1ccc(Oc2ccc(C#N)cc2OC)cc1)C(N)=O (stereo unspecified) | 65.7 |
| CCN(CC)CC(=O)NCc1cccnc1-n1cnc2ccccc21 | 1.77 |
| CCn1c(Cn2cncn2)nnc1C1CCN(C2CCOCC2)CC1 | 9.23 |
| COCCC(=O)N(C)CCC1=CCN(C)CC1 | -6.93 |
| CN1CCC(c2nnc(CN3CCC(O)CC3)n2C)CC1 | -8.94 |
| CC1=C(C#N)C(=O)NC(=O)/C1=C\c1c(C)[nH]n(-c2ccc(Cl)cc2)c1=O | -8.94 |
| Cc1ncc(CC(=O)N2CCCC(COc3ccccc3F)C2)c(=O)[nH]1 (stereo unspecified) | -151 |
| Cc1cc2nc(CN(C)c3ccc(Cl)cc3)cc(=O)n2o1 | -13 |
| CNCC(=O)N1CCC(c2cccc(Oc3ccccc3)n2)CC1 | -11.7 |
| Cc1ccc(C(=O)N2CCc3ncnc(C)c3CC2)o1 | 7.89 |
| CCn1ncc2[nH]c(-c3cc4c(cc3OC)OCO4)nc21 | -2.99 |
| O=C1CC(c2ccc(O)cc2)c2c(c(C(=O)O)cn2-c2ccccc2)N1 (stereo unspecified) | -4.99 |
| c1cnc(N2CCO[C@H]3[C@H](OCc4cccnc4)CC[C@@H]32)nc1 | -5.05 |
| CCCN1CCCn2c(nc(CNC(=O)c3cnoc3C)cc2=O)C1 | 2.32 |
| Cc1n[nH]c(C2CN(C(=O)c3coc(Br)c3)CCO2)n1 (stereo unspecified) | -11.3 |
| Cc1ccc(NC(=O)NCCCn2nc3ccccn3c2=O)cc1 | -19.1 |
| CCCc1ncc(CNC2(c3ccc(Cl)cc3)CC2)cn1 | -31.6 |

| SMILES | cytotoxicity at 10 µM [%] |
| --- | --- |
| COc1ccc(CN2CCC(c3cc(O)nc(C)n3)C2)c(OC)c1 (stereo unspecified) | -5.77 |
| Cc1c[nH]nc1C1CCCCN1C(=O)Cn1cc(Cl)cn1 (stereo unspecified) | 4.11 |
| CN(C)C(=O)c1n[nH]c2c1CCN(Cc1nccs1)C2 | -139 |
| NC(=O)COc1ccc(CNCc2cc(F)ccc2F)cc1 | 18.5 |
| CC(=O)N(CCc1nc(-c2cc(C(N)=O)co2)cs1)C(C)C | -4.91 |
| NC1(C(=O)NCC2CCCN(Cc3ccccc3F)C2)CCCC1 (stereo unspecified) | -43.2 |
| CS(=O)(=O)c1ccccc1N[C@@H]1c2ccccc2C[C@@H]1O | -40.5 |
| Cc1ccc(C(=O)N2CC[C@]3(C[C@@H](OCc4ccccn4)CO3)C2)nc1 | -74.6 |
| CCN1CC(C(=O)NCc2ccc3c(c2)nc(C)n3C)CCC1=O (stereo unspecified) | -6.9 |
| CCC(=O)N1CCC2(CC1)C(=O)N(C)CCN2Cc1csc(C)n1 | 5.59 |
| CNc1cc(-c2ccccc2CN)c2cc[nH]c2n1 | -1.43 |
| COCC(=O)N(C)Cc1cccc(Cl)c1 | -10.8 |
| Cc1c(NC(C)C(C)C)cccc1C(=O)NCc1nccn1C (stereo unspecified) | -5.99 |
| CN(CC(=O)NCC(C)(C)c1ccc2c(c1)OCO2)c1cnccn1 | -7.5 |
| CCc1ncc2c(n1)CN(C(=O)CC(C)NC(C)=O)C2 (stereo unspecified) | 3.6 |
| O=C(Nc1cccc(F)c1)N1CCN(Cc2noc(C3CC3)n2)CC1 | 3.8 |
| CC(C)Cc1nc(CN2CCc3onc(-c4cccc(F)c4)c3C2)no1 | 2.3 |
| Cn1nc(C(=O)N2CCOCC2)cc1C(=O)Nc1ccc(Cl)cc1Cl | -7.41 |
| CN(C)C[C@H]1C[C@@H]2CN(C(=O)c3ccno3)C[C@@H]2O1 | -6.32 |
